Measurements gathered from unrelated publications.
Compare with care: the assays were run in different laboratories.
BTK: Tyrosine-protein kinase BTK (BTK, Homo sapiens, UniProt Q06187)

`Cc1nc(Nc2ncc(C(=O)Nc3c(C)cccc3Cl)s2)cc(N2CC[C@H](N)C2)n1` gave an inhibition of 65% (BTK; enzyme activity, inhibitor, mobility shift; 1 nM).
`COc1ccc2oc(-c3ccc4nc(N)oc4c3)c/c(=N\c3ccccc3NC(=O)CCN)c2c1` gave a remaining signal of 99% (Tyrosine-protein kinase BTK (BTK, Homo sapiens, UniProt Q06187, R28H); cell-free assay; 1 µM).
For `[2H]c1cc(C)c(NC(=O)c2cnc(Nc3cc(N4CC[C@@H](O)C4)nc(C)n3)s2)c(Cl)c1`, the inhibition was 73% (BTK; enzyme activity, inhibitor, mobility shift; 1 nM).
`C#Cc1cnc(Nc2ccnc(CO)c2)nc1Nc1ccccc1S(C)(=O)=NC#N` (stereo not shown) gave a remaining signal of 41% (BTK; cell-free assay; 1 µM).
`CC#CC(=O)N1CCC[C@H]1c1nc(-c2ccc(C(=O)Nc3ccccn3)cc2)c2c(N)nccn12` gave an inhibition of 100% (BTK; enzyme activity, inhibitor; 1 µM).
`CCCCC(=O)Nc1ccc(-c2ccc3ncn(CCC)c(=O)c3c2)cn1` has a remaining binding of 89% (BTK; binding, competition with immobilised ligand; 0.5 µM).
The kinact/KI of `C=CC(=O)Nc1cccc(Oc2nc(Nc3ccc(N4CCN(C)CC4)cc3)nc3ccoc23)c1` is reported as 219000 M⁻¹ s⁻¹ (Tyrosine-protein kinase BTK, non-phosphorylated (BTK, Homo sapiens, UniProt Q06187); cell-free assay, TR-FRET).
`Cc1nc(Nc2ncc(C(=O)Nc3c(C)cccc3Cl)s2)cc(N2CCC(O)CC2)n1` gave an inhibition of 77% (BTK; enzyme activity, inhibitor, mobility shift; 1 nM).
`C1=C/COCc2cc(ccc2OCCN2CCCC2)Nc2nccc(n2)-c2cccc(c2)COC/1` has a remaining signal of 100% (BTK; cell-free assay; 0.1 µM).
With `CN1CCN(C(=O)c2ccc(NC(=O)Nc3ccc(N(C)c4ccnc(Nc5ccc(CS(C)(=O)=O)cc5)n4)cc3)cc2)CC1` the remaining binding was 50% (BTK; binding, competition with immobilised ligand; 1 µM).
`CO[C@@H]1[C@H](N(C)C(=O)c2ccccc2)C[C@H]2O[C@]1(C)n1c3ccccc3c3c4c(c5c6ccccc6n2c5c31)C(=O)NC4` gave an inhibition of 0% (BTK; enzyme activity, inhibitor; 1 µM).
`N#Cc1ccc(NC(=O)Nc2ccccc2)cc1` has a remaining binding of 89% (BTK; cell-free assay, competition with immobilised ligand; 25 µM).
For `COc1ccc2[nH]c3c4[nH]c5ccc(OC)cc5c4c4c(c3c2c1)C(=O)NC4=O`, the remaining binding was 74% (BTK; binding, competition with immobilised ligand; 1 µM).
